The results in this text go back to ChEMBL document CHEMBL3046847, “Synthesis and in vitro antiproliferative activity of novel 12(H)-quino[3,4-b][1,4]benzothiazine derivatives” (Med Chem Res, 2013).

≈ marks a conversion by molar mass, not a printed value.

One assay concerns SNB-19. The assay can be described thus: Cytotoxicity against Homo sapiens (human) SNB19 cells assessed as cell viability after 72 hr by WST-1 assay. The class given is functional, cell-based. The method, boiled down: (§1)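 Cells grown in D-MEM with 12 % FCS, streptomycin and penicillin at 37 °C, 5 % CO2, seeded at 1×10^4 cells/well. Exposed to compounds at 0–100 μg/ml for 72 h, then incubated with WST-1 for 2 h. Absorbance was read at 450 nm against a background control. Values are means of at least two independent experiments run in triplicate.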
Background: Formazan colour is commonly taken as a measure of viable cells.

The subject of another assay is C32. The assay can be described thus: Cytotoxicity against Homo sapiens (human) C32 cells assessed as cell viability after 72 hr by WST-1 assay. In kind it is functional, cell-based. In short, it runs like this: as §1
The mark [1] stands for this setting: Homo sapiens, C32, 72 h, read-out: IC50.
Where [2] appears, read: Homo sapiens, SNB-19, 72 h, read-out: IC50.

One may read the IC50 as the midpoint of a concentration-inhibition curve. Turning to `Clc1ccc2c(c1)Sc1cnc3ccccc3c1N2`, the half-maximal inhibitory concentration (IC50) entry is “Not Active” with SNB-19 (snb-19) and 7.8 µg/mL (≈ 27.4 µM) in the assay on C32 (setting [1]).
Consider `c1cnc2c(c1)N(CCN1CCCCC1)c1c(cnc3ccccc13)S2`, for which the IC50 in the assay on SNB-19 (setting [2]) was determined as 7.3 µg/mL (≈ 20.1 µM); in the assay on C32 (setting [1]), 7.9 µg/mL (≈ 21.8 µM).
In the same order, the values of `CN(C)CCCN1c2cccnc2Sc2cnc3ccccc3c21` are 8.2 µg/mL (≈ 24.4 µM) and 6.5 µg/mL (≈ 19.3 µM).
As for `c1ccc2c(c1)Sc1cnc3ccccc3c1N2CCN1CCCCC1`, the IC50 came to 6.7 µg/mL (≈ 18.5 µM) in the assay with SNB-19 (setting [2]) and 5.6 µg/mL (≈ 15.5 µM) with C32 (setting [1]).
In the case of `Fc1ccc2c(c1)Sc1cnc3ccccc3c1N2CCN1CCCCC1`, the results for the IC50 with SNB-19 (setting [2]) and with C32 (setting [1]) were 12.4 µg/mL (≈ 32.7 µM) and 7 µg/mL (≈ 18.4 µM), respectively.
For `Cc1ccc2c(c1)Sc1cnc3ccccc3c1N2CCN1CCCCC1`, the 50% inhibitory concentration (IC50) was 6.6 µg/mL (≈ 17.6 µM) with SNB-19 (setting [2]) and 6.9 µg/mL (≈ 18.4 µM) with C32 (setting [1]).
`Cc1cccc2c1Nc1c(cnc3ccccc13)S2`: the 50% inhibitory concentration (IC50) entry in the assay with SNB-19 (snb-19) and with C32 (c32) was “Not Active” throughout.
Turning to `c1cnc2c(c1)Nc1c(cnc3ccccc13)S2`, the results for the IC50 in the assay on SNB-19 (setting [2]) and in the assay on C32 (setting [1]) were 10.2 µg/mL (≈ 40.6 µM) and 8.7 µg/mL (≈ 34.6 µM), respectively.
Consider `Cc1ccc2c(c1)Sc1cnc3ccccc3c1N2`, for which the IC50 result with SNB-19 (snb-19) was “Not Active”; in the assay on C32 (setting [1]), 8.7 µg/mL (≈ 32.9 µM).
Consider `Brc1ccc2c(c1)Sc1cnc3ccccc3c1N2`, for which the figures for the IC50 result in the assay with SNB-19 (snb-19) and in the assay on C32 (setting [1]) were “Not Active” and 8.6 µg/mL (≈ 26.1 µM), respectively.
For the compound `Fc1ccc2c(c1)Sc1cnc3ccccc3c1N2`, the half-inhibitory concentration (IC50) entry in the assay on SNB-19 (snb-19) was “Not Active”; in the assay with C32 (setting [1]), 9.4 µg/mL (≈ 35 µM).
Take `c1ccc2c(c1)Nc1c(cnc3ccccc13)S2`: the 50% inhibitory concentration (IC50) is 9.6 µg/mL (≈ 38.3 µM) with SNB-19 (setting [2]) and 8.9 µg/mL (≈ 35.6 µM) in the assay on C32 (setting [1]).
